≈ marks a conversion by molar mass, not a printed value.
Key:
[1] = tested on: Serratia marcescens; assay: Antimicrobial activity against Serratia marcescens ATCC 8100 by agar dilution method; type: functional
Procedure, shortened: (§1)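 MICs by agar dilution following CLSI guidelines, with E. coli ATCC 25922 and P. aeruginosa ATCC 27853 as MIC reference strains. Where an inhibitor was added, boronic acid or cloxacillin served as the AmpC inhibitor.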

[2] = tested on: Serratia marcescens; assay: Antimicrobial activity against beta-lactamase AmpC producing meropenem-resistant Serratia marcescens by agar dilution method; type: functional
Procedure, shortened: (§2)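 MICs by agar dilution following CLSI guidelines, with E. coli ATCC 25922 and P. aeruginosa ATCC 27853 as MIC reference strains. Where added, clavulanic acid served as the ESBL inhibitor and phenyl-arginine-β-naphthylamide as the efflux-pump inhibitor, each incorporated into the susceptibility test.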

[3] = tested on: Escherichia coli; assay: Antimicrobial activity against azide-resistant Escherichia coli J53 by agar dilution method
[4] = tested on: Serratia marcescens; assay: Antimicrobial activity against beta-lactamase ompC intact/ompF deficient Serratia marcescens isolate YMC0582 by agar dilution method; type: functional; procedure, shortened: as §2
[5] = tested on: Serratia marcescens; assay: Antimicrobial activity against Serratia marcescens ATCC 8100 by agar dilution method in presence of 4 ug/ml of clavulanic acid; type: functional; procedure, shortened: as §2
[6] = tested on: Serratia marcescens; assay: Antimicrobial activity against beta-lactamase ompC intact/ompF deficient Serratia marcescens isolate YMC0564 by agar dilution method; type: functional; procedure, shortened: as §2
[7] = tested on: Serratia marcescens; assay: Antimicrobial activity against beta-lactamase ompC intact/ompF deficient Serratia marcescens isolate YMC0547 by agar dilution method; type: functional; procedure, shortened: as §2
[8] = tested on: Serratia marcescens; assay: Antimicrobial activity against beta-lactamase AmpC producing meropenem-resistant Serratia marcescens by agar dilution method in presence of 4 ug/ml of clavulanic acid; type: functional; procedure, shortened: as §2
[9] = tested on: Serratia marcescens; assay: Antimicrobial activity against beta-lactamase ompC intact/ompF deficient Serratia marcescens isolate YMC0583 by agar dilution method; type: functional; procedure, shortened: as §2
[10] = tested on: Escherichia coli; assay: Antimicrobial activity against azide-resistant Escherichia coli J53 by agar dilution method in presence 4 ug/ml of clavulanic acid; type: functional; procedure, shortened: as §2
[11] = tested on: Serratia marcescens; assay: Antimicrobial activity against beta-lactamase ompC intact/ompF deficient Serratia marcescens isolate YMC0584 by agar dilution method; type: functional; procedure, shortened: as §2
[12] = tested on: Serratia marcescens; assay: Antimicrobial activity against Serratia marcescens ATCC 8100 by agar dilution method in presence of 300 ug/ml of boronic acid; type: functional; procedure, shortened: as §1
[13] = tested on: Serratia marcescens; assay: Antimicrobial activity against beta-lactamase ompC intact/ompF deficient Serratia marcescens isolate YMC0579 by agar dilution method; type: functional; procedure, shortened: as §2
[14] = tested on: Serratia marcescens; assay: Antimicrobial activity against beta-lactamase ompC/ompF deficient Serratia marcescens ATCC 8100 by agar dilution method; type: functional
[15] = tested on: Serratia marcescens; assay: Antimicrobial activity against Serratia marcescens ATCC 8100 by agar dilution method in presence of 20 ug/ml of phenyl-arginine-beta-naphthylamide; type: functional; procedure, shortened: as §2
[16] = tested on: Serratia marcescens; assay: Antimicrobial activity against Serratia marcescens ATCC 8100 by agar dilution method in presence of 250 ug/ml of cloxacillin; type: functional; procedure, shortened: as §1
[17] = tested on: Serratia marcescens; assay: Antimicrobial activity against beta-lactamase ompC intact/ompF deficient Serratia marcescens isolate YMC0566 by agar dilution method; type: functional; procedure, shortened: as §2
[18] = tested on: Serratia marcescens; assay: Antimicrobial activity against beta-lactamase ompC intact/ompF deficient Serratia marcescens isolate YMC0570 by agar dilution method; type: functional; procedure, shortened: as §2
[19] = tested on: Serratia marcescens; assay: Antimicrobial activity against beta-lactamase ompC intact/ompF deficient Serratia marcescens isolate YMC0573 by agar dilution method; type: functional; procedure, shortened: as §2

Molecule: C[C@H]1[C@H](NC(=O)/C(=N\OC(C)(C)C(=O)O)c2csc(N)n2)C(=O)N1S(=O)(=O)O [AZTREONAM]
- MIC [1]: 64 µg/mL (≈ 147 µM)
- MIC [2]: 8 µg/mL (≈ 18.4 µM)

Molecule: CO/N=C(\C(=O)N[C@@H]1C(=O)N2C(C(=O)O)=C(COC(C)=O)CS[C@H]12)c1csc(N)n1 [CEFOTAXIME]
- MIC [1]: > 256 µg/mL
- MIC [3]: ≤ 0.12 µg/mL
- MIC [2]: 32 µg/mL (≈ 70.3 µM)

Molecule: CO[C@@]1(NC(=O)Cc2cccs2)C(=O)N2C(C(=O)O)=C(COC(N)=O)CS[C@@H]21 [CEFOXITIN]
- MIC [1]: > 256 µg/mL
- MIC [3]: 4 µg/mL (≈ 9.36 µM)
- MIC [2]: 4 µg/mL (≈ 9.36 µM)

Molecule: CC(C)(O/N=C(\C(=O)N[C@@H]1C(=O)N2C(C(=O)[O-])=C(C[n+]3ccccc3)CS[C@H]12)c1csc(N)n1)C(=O)O [CEFTAZIDIME]
- MIC [1]: 128 µg/mL (≈ 234 µM)
- MIC [3]: 0.25 µg/mL (≈ 0.457 µM)
- MIC [2]: 2 µg/mL (≈ 3.66 µM)

Molecule: O=C(O)c1cn(C2CC2)c2cc(N3CCNCC3)c(F)cc2c1=O [CIPROFLOXACIN]
- MIC [1]: 8 µg/mL (≈ 24.1 µM)
- MIC [2]: ≤ 0.12 µg/mL

Molecule: C[C@@H](O)[C@H]1C(=O)N2C(C(=O)O)=C(SCCNC=N)C[C@H]12 [IMIPENEM ANHYDROUS]
- MIC [1]: 4 µg/mL (≈ 13.4 µM)
- MIC [4]: 4 µg/mL (≈ 13.4 µM)
- MIC [5]: 4 µg/mL
- MIC [6]: 4 µg/mL (≈ 13.4 µM)
- MIC [7]: 8 µg/mL (≈ 26.7 µM)
- MIC [8]: 0.06 µg/mL
- MIC [9]: 4 µg/mL (≈ 13.4 µM)
- MIC [10]: 0.12 µg/mL
- MIC [11]: 8 µg/mL (≈ 26.7 µM)
- MIC [12]: 0.5 µg/mL
- MIC [13]: 4 µg/mL (≈ 13.4 µM)
- MIC [14]: 0.02 µg/mL (≈ 0.0668 µM)
- MIC [15]: 4 µg/mL
- MIC [2]: 0.12 µg/mL (≈ 0.401 µM)
- MIC [16]: 0.094 µg/mL
- MIC [17]: 4 µg/mL (≈ 13.4 µM)
- MIC [18]: 4 µg/mL (≈ 13.4 µM)
- MIC [19]: 4 µg/mL (≈ 13.4 µM)

Molecule: C[C@@H](O)[C@H]1C(=O)N2C(C(=O)O)=C(S[C@@H]3CN[C@H](C(=O)N(C)C)C3)[C@H](C)[C@H]12 [MEROPENEM]
- MIC [1]: 16 µg/mL (≈ 41.7 µM)
- MIC [4]: 16 µg/mL (≈ 41.7 µM)
- MIC [5]: 16 µg/mL
- MIC [6]: 16 µg/mL (≈ 41.7 µM)
- MIC [7]: 32 µg/mL (≈ 83.4 µM)
- MIC [8]: 0.015 µg/mL
- MIC [9]: 16 µg/mL (≈ 41.7 µM)
- MIC [10]: 0.015 µg/mL
- MIC [3]: 0.03 µg/mL (≈ 0.0782 µM)
- MIC [11]: 16 µg/mL (≈ 41.7 µM)
- MIC [12]: 1 µg/mL
- MIC [13]: 16 µg/mL (≈ 41.7 µM)
- MIC [14]: 0.25 µg/mL (≈ 0.652 µM)
- MIC [15]: 8 µg/mL
- MIC [2]: 0.015 µg/mL (≈ 0.0391 µM)
- MIC [16]: 0.008 µg/mL
- MIC [17]: 16 µg/mL (≈ 41.7 µM)
- MIC [18]: 16 µg/mL (≈ 41.7 µM)
- MIC [19]: 16 µg/mL (≈ 41.7 µM)

Molecule: CCN1CCN(C(=O)N[C@@H](C(=O)N[C@@H]2C(=O)N3[C@@H]2SC(C)(C)[C@@H]3C(=O)O)c2ccccc2)C(=O)C1=O [PIPERACILLIN]
- MIC [1]: > 256 µg/mL
- MIC [3]: 1 µg/mL (≈ 1.93 µM)
- MIC [2]: > 256 µg/mL

Molecule: GENTAMICIN
- MIC [1]: > 256 µg/mL
- MIC [2]: 32 µg/mL

Reference: ChEMBL document CHEMBL1687811, “Outbreak of meropenem-resistant Serratia marcescens comediated by chromosomal AmpC beta-lactamase overproduction and outer membrane protein loss” (2010)
